Measurements from ChEMBL document CHEMBL1151787, “Salicylanilides: selective inhibitors of interleukin-12p40 production” (Bioorg Med Chem, 2008).
The source made the active and inactive calls. No cut-off for these calls is given here.

Experiments:
[1] = Inhibition of CD40L, IFN-gamma and IL18 mixture-induced IL12p40 production in mouse DC-B cells after 18 to 24 hrs by fluorescence immunoassay; assay type: functional, cell-based
In short: (§1)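 DC-B cells grown in GM-CSF (20 ng/mL) medium and passaged every 48 h. Cells were mixed with compound in low-serum assay medium (0.4% DMSO) and stimulated with murine CD40L 2 ng/mL, IL-18 40 ng/mL and IFN-gamma 20 ng/mL (final). Incubation was 18–24 h at 37 °C, 5% CO2. Supernatant IL-12p40 or IL-6 was measured by europium sandwich immunoassay (biotinylated detection antibody, Eu-streptavidin, 615 nm). Ten concentrations were tested, in triplicate, and results were expressed as percent of control versus concentration.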

[2] = Inhibition of CD40L, IFN-gamma and IL18 mixture-induced IL6 production in mouse DC-B cells after 18 to 24 hrs by fluorescence immunoassay; assay type: functional, cell-based; in short: as §1
[3] = Cytotoxicity against CD40L, IFN-gamma and IL18 mixture-stimulated mouse DC-B cells at <100 nM after 18 hrs by CellTiter-Glo assay; assay type: cell-based
In short: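 Murine dendritic cell line DC-B treated with test compound, then stimulated as in the cytokine assay (mouse CD40L, IL-18, IFN-gamma) and incubated 18 h. CellTiter-Glo reagent added in volume equal to the culture. Plates shaken 2 min to lyse cells, then left 10 min without shaking. Luminescence read on a microplate reader.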

[4] = species: Mus musculus; experiment: Inhibition of CD40L, IFN-gamma and IL18 mixture-induced IL12p40 production in mouse DC-B cells at 10 uM after 18 to 24 hrs by fluorescence immunoassay; assay type: functional, cell-based

IC50 [1] [nM] | IC50 [2] [nM] | SMILES | Activity [3] | Activity [4]
13 | > 10000 | O=C(Nc1cc(Cl)cc(Cl)c1)c1ccccc1O | Non-toxic | 
45 | > 10000 | O=C(Nc1cc(Cl)c(Cl)cc1Cl)c1ccccc1O | Non-toxic | 
410 | 170 | O=C(Nc1cc(Cl)cc(Cl)c1)c1cc([N+](=O)[O-])ccc1O | Non-toxic | 
> 10000 | > 10000 | O=C(Nc1ccc(O)cc1)c1ccccc1O [OSALMID] | Non-toxic | 
240 | 220 | O=C(Nc1cc(Cl)cc(Cl)c1)c1ccccc1NS(=O)(=O)c1ccc(Cl)c([N+](=O)[O-])c1 | Non-toxic | 
2700 | 1700 | Oc1ccc(Br)cc1CNc1cc(Cl)cc(Cl)c1 | Non-toxic | 
13 | 300 | O=C(Nc1cc(Cl)cc(Cl)c1)c1cc(Br)ccc1O | Non-toxic | 
> 10000 | > 10000 | Cc1cc(C)cc(NC(=O)c2ccccc2O)c1 | Non-toxic | 
74 | 640 | O=C(Nc1cc(Cl)c(Cl)cc1Cl)c1cc(Br)ccc1O | Non-toxic | 
> 10000 | > 10000 | O=C1c2cccc(O)c2C(=O)N1c1cc(Cl)cc(Cl)c1 | Non-toxic | 
5100 | > 10000 | O=C(Nc1cccc(Cl)c1)c1ccccc1O | Non-toxic | 
120 | 740 | O=C(Nc1cc(C(F)(F)F)cc(C(F)(F)F)c1)c1ccccc1O | Non-toxic | 
200 | 1800 | O=C(Nc1cc(C(F)(F)F)ccc1Cl)c1ccccc1O | Non-toxic | 
> 10000 | > 10000 | O=C(O)CN(C(=O)c1ccccc1O)c1cc(Cl)cc(Cl)c1 | Non-toxic | 
> 10000 | > 10000 | O=C(Nc1ccccn1)c1ccccc1O | Non-toxic | 
> 10000 | > 10000 | CN(C(=O)c1ccccc1O)c1cc(Cl)cc(Cl)c1 | Non-toxic | 
320 | 250 | O=C(Nc1cc(Cl)cc(Cl)c1)c1ccc([N+](=O)[O-])cc1O | Non-toxic | 
130 | 130 | O=C(Nc1ccc(Cl)c(Cl)c1)c1cc(Cl)ccc1O | Non-toxic | 
280 | 350 | O=c1oc2cc(Cl)ccc2c(=O)n1-c1cc(C(F)(F)F)cc(C(F)(F)F)c1 | Non-toxic | 
> 10000 | > 10000 | O=C(Nc1cc(Cl)cc(Cl)c1)c1ccccc1OCc1ccccc1 | Non-toxic | inactive
